Test results from ChEMBL document CHEMBL1149817, “Epimers of bicyclo[2.2.2]octan-2-ol derivatives with antiprotozoal activity” (Eur J Med Chem, 2008).

Legend:
Plasmodium falciparum = assay: Antiprotozoal activity against chloroquine and pyrimethamine-resistant Plasmodium falciparum K1; format: functional, organism-based
Summary of the method: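 Read-out was IC50 against the K1 strain of P. falciparum, which is resistant to chloroquine and pyrimethamine. The table footnote gives values from two independent experiments.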

L6 = assay: Cytotoxicity against rat L6 cells; format: cell-based
[1] = test system: Trypanosoma brucei rhodesiense; assay: Antiprotozoal activity against Trypanosoma brucei rhodesiense STIB900; format: functional, organism-based

SMILES	IC50 (Plasmodium falciparum) [µM]	IC50 (L6; l6) [µM]	IC50 [1] [µM]	IC50 (Plasmodium falciparum; Plasmodium falciparum, K1) [µM]	IC50 ([1]; Trypanosoma brucei) [µM]	IC50 (L6; Rattus norvegicus, L6) [µM]
O=C(OC1CC2(N3CCCC3)CC(c3ccccc3)C1C(c1ccccc1)C2)c1ccccc1 (stereo in doubt; 4b)	4.5	5.08	4.95			
O=C(OC1CC2(N3CCCCC3)CC(c3ccccc3)C1C(c1ccccc1)C2)c1cccnc1 (racemic)		21.3				
O=C(OC1CC2(N3CCCCC3)CC(c3ccccc3)C1C(c1ccccc1)C2)c1ccncc1 (racemic; 11c)		21.3	3.35	0.62		
CN(C)C12CC(OC(=O)c3ccncc3)C(C(c3ccccc3)C1)C(c1ccccc1)C2 (racemic; 11a)	0.49	12.5			1.68	
OC1CC2(N3CCCC3)CC(c3ccccc3)C1C(c1ccccc1)C2 (racemic)				1.23	2.53	35.4
O=C(OC1CC2(N3CCCCC3)CC(c3ccccc3)C1C(c1ccccc1)C2)c1ccccc1 (stereo in doubt; 4c)	0.66	97.3	15			
OC1CC2(N3CCCCC3)CC(c3ccccc3)C1C(c1ccccc1)C2 (racemic)	2.77		13.1			34.3
CN(C)C12CC(OC(=O)c3ccncc3)C(C(c3ccccc3)C1)C(c1ccccc1)C2 (racemic; 7a)	1.14	26.1	3.16			
CN(C)C12CC(OC(=O)c3ccc(Cl)cc3)C(C(c3ccccc3)C1)C(c1ccccc1)C2 (stereo in doubt; 5a)	0.55	9.46	1.06			
CN(C)C12CC(OC(=O)c3ccc(Cl)cc3)C(C(c3ccccc3)C1)C(c1ccccc1)C2 (racemic)	1.11	4.35			2.04	
CN(C)C12CC(OC(=O)c3ccccc3)C(C(c3ccccc3)C1)C(c1ccccc1)C2 (stereo in doubt; 4a)	2.47	9.88	1.53			
O=C(OC1CC2(N3CCCC3)CC(c3ccccc3)C1C(c1ccccc1)C2)c1ccncc1 (racemic; 7b)	0.86	27.4	3.49			
CN(C)C12CC(OC(=O)c3cccnc3)C(C(c3ccccc3)C1)C(c1ccccc1)C2 (racemic)	0.5	12.2	1.52			
O=C(OC1CC2(N3CCCCC3)CC(c3ccccc3)C1C(c1ccccc1)C2)c1cccnc1 (stereo in doubt; 6c)		0.87		0.48	70.9	
O=C(OC1CC2(N3CCCC3)CC(c3ccccc3)C1C(c1ccccc1)C2)c1ccc(Cl)cc1 (racemic)		7.31	0.86	0.76		
CN(C)C12CC(OC(=O)c3ccccc3)C(C(c3ccccc3)C1)C(c1ccccc1)C2 (racemic)	1.18				1.12	6.02
O=C(OC1CC2(N3CCCC3)CC(c3ccccc3)C1C(c1ccccc1)C2)c1cccnc1 (stereo in doubt; 6b)	0.2	24.4	0.62			
CN(C)C12CC(O)C(C(c3ccccc3)C1)C(c1ccccc1)C2 (racemic)	13.1	158	3.64			
O=C(OC1CC2(N3CCCCC3)CC(c3ccccc3)C1C(c1ccccc1)C2)c1ccc(Cl)cc1 (racemic)		23	1.76	1.12		
O=C(OC1CC2(N3CCCCC3)CC(c3ccccc3)C1C(c1ccccc1)C2)c1ccccc1 (racemic)		17.2	3.12	0.77		
O=C(OC1CC2(N3CCCCC3)CC(c3ccccc3)C1C(c1ccccc1)C2)c1ccncc1 (racemic; 7c)	0.65	113	16.9			
O=C(OC1CC2(N3CCCC3)CC(c3ccccc3)C1C(c1ccccc1)C2)c1ccncc1 (racemic; 11b)	4.49		1.44			26.9
O=C(OC1CC2(N3CCCCC3)CC(c3ccccc3)C1C(c1ccccc1)C2)c1ccc(Cl)cc1 (stereo in doubt; 5c)	0.79	104	37.6			
O=C(OC1CC2(N3CCCC3)CC(c3ccccc3)C1C(c1ccccc1)C2)c1ccc(Cl)cc1 (stereo in doubt; 5b)	0.47	74.9	6.27			
CN(C)C12CC(OC(=O)c3cccnc3)C(C(c3ccccc3)C1)C(c1ccccc1)C2 (stereo in doubt; 6a)	1.49	171	15.9			
O=C(OC1CC2(N3CCCC3)CC(c3ccccc3)C1C(c1ccccc1)C2)c1ccccc1 (racemic)	0.8		0.96			8.41
O=C(OC1CC2(N3CCCC3)CC(c3ccccc3)C1C(c1ccccc1)C2)c1cccnc1 (racemic)	2.34				1.07	18.7
